Experimental data from different studies.
Lines come from different studies, so protocols differ.
Organism: Staphylococcus aureus
Observed: microbial growth

| SMILES | test | system | setting | MIC |
| --- | --- | --- | --- | --- |
| COc1ccc(OS(=O)(=O)NC(=O)CCCCc2ccccc2)cc1 |  | ATCC33591 MRSA | drug-resistant strain | > 200 µg/mL |
| Cc1ccc2nc(-c3ccc(F)cc3)n(Cc3ccccc3)c2c1 | broth dilution | ATCC43300 MRSA | drug-resistant strain | 64 µg/mL |
| Cc1cc(Cl)ccc1-c1ccc(/C=C2\SC(=S)N(CC(=O)O)C2=O)o1 | broth dilution | MRSA USA300 | drug-resistant strain | 8 to 64 µg/mL |
| Cc1ccc2[nH]c3c(c2c1)CCCC3NCCc1ccc(Br)cc1 (stereo not drawn) | broth dilution | ATCC29213 |  | 4 µg/mL |
| CC1C(=NOCc2cn(-c3ccccc3)nn2)CC(c2ccccc2)OC1c1ccccc1 (stereo not drawn) | broth dilution | MTCC96 | 24 h | 25 µg/mL |
| O=[N+]([O-])c1ccc(-c2nc3cc(F)ccc3[nH]2)o1 | broth dilution | ATCC700699 MRSA | drug-resistant strain | 4 µg/mL |
| COC(=O)c1cc(-c2cccc(NC(=O)Nc3cccc(C#N)c3)c2)on1 | broth dilution | ATCC29213 |  | > 64 µg/mL |
| Cc1ccc2nc(-c3ccncc3)[nH]c2c1 | broth dilution | ATCC43300 MRSA | drug-resistant strain | 128 µg/mL |
| COC(=O)c1cc(-c2cccc(NC(=O)Nc3cc(Cl)ccc3Cl)c2)on1 | broth dilution | ATCC29213 |  | > 64 µg/mL |
| CCCCCCCCCCCC(=O)CP(=O)(O)O |  | ATCC33591 MRSA | drug-resistant strain | 100 µg/mL |
| Cc1ccc2nc(-c3ccc([N+](=O)[O-])cc3)[nH]c2c1 | broth dilution | ATCC43300 MRSA | drug-resistant strain | 256 µg/mL |
| COC(=O)c1cc(-c2cccc(NC(=O)Nc3ccc(C)cc3)c2)on1 | broth dilution | ATCC29213 |  | > 64 µg/mL |
| CC(=O)Nc1c2sscc-2[nH]c1=O |  | MRSA | drug-resistant strain | 2.5 µM |
| Cc1ccc2nc(-c3ccccc3O)[nH]c2c1 | broth dilution | ATCC43300 MRSA | drug-resistant strain | 256 µg/mL |
| CNC(=O)c1cc(Oc2ccc(NC(=S)Nc3ccc(Cl)c(C(F)(F)F)c3)cc2)ccn1 |  | NCTC8325 |  | 10 µM |
| CN[C@H](CC(C)C)C(=O)N[C@H]1C(=O)N[C@@H](CC(N)=O)C(=O)N[C@H]2C(=O)N[C@H]3C(=O)N[C@H](C(=O)N[C@H](C(=O)O)c4cc(O)cc(O)c4-c4cc3ccc4O)[C@H](O)c3ccc(c(Cl)c3)Oc3cc2cc(c3O[C@@H]2O[C@H](CO)[C@@H](O)[C@H](O)[C@H]2O[C@H]2C[C@](C)(N)[C@H](O)[C@H](C)O2)Oc2ccc(cc2Cl)[C@H]1O |  | NEWMAN |  | 1 µg/mL |
| Cc1ccc2nc(-c3ccc(Cl)cc3)n(Cc3ccccc3)c2c1 | broth dilution | ATCC43300 MRSA | drug-resistant strain | 8 µg/mL |
| CCCCCC/C=C\CCCCCCCCCc1cc(O)cc(O)c1 | broth dilution | USA300 | drug-resistant strain | > 64 µg/mL |
| CCCCCCCC(=O)CP(=O)(O)O |  | ATCC33591 MRSA | drug-resistant strain | 200 µg/mL |
| O=C(N[C@H](CO)[C@H](O)c1ccc([N+](=O)[O-])cc1)C(Cl)Cl |  | USA300 |  | 4 µg/mL |
| COC(=O)c1cc(-c2cccc(NC(=O)Nc3ccc(Cl)cc3)c2)on1 | broth dilution | ATCC29213 |  | > 64 µg/mL |
| O=C(Nc1ccc(O)cc1)Nc1ccc(Cl)c(C(F)(F)F)c1 |  | NCTC8325 |  | 100 µM |
| CN[C@H](CC(C)C)C(=O)N[C@H]1C(=O)N[C@@H](CC(N)=O)C(=O)N[C@H]2C(=O)N[C@H]3C(=O)N[C@H](C(=O)N[C@H](C(=O)O)c4cc(O)cc(O)c4-c4cc3ccc4O)[C@H](O)c3ccc(c(Cl)c3)Oc3cc2cc(c3O[C@@H]2O[C@H](CO)[C@@H](O)[C@H](O)[C@H]2O[C@H]2C[C@](C)(N)[C@H](O)[C@H](C)O2)Oc2ccc(cc2Cl)[C@H]1O |  | MRSA |  | 8 µg/mL |

| SMILES | test | system | setting | MIC |
| --- | --- | --- | --- | --- |
| CCN1CCN(C(=O)Cc2ccc(Nc3ncc(F)c(Nc4ccc(C(=O)Nc5ccccc5Cl)cc4)n3)cc2)CC1 |  | NCTC8325 |  | > 30 µM |
| COC(=O)c1cc(-c2cccc(NC(=S)Nc3ccc([N+](=O)[O-])cc3)c2)on1 | broth dilution | ATCC29213 |  | > 64 µg/mL |
| CCCCCCCC/C=C\CCCCCCCC(=O)C(F)(F)P(=O)(O)O |  | ATCC33591 MRSA | drug-resistant strain | > 200 µg/mL |
| CC1(C)S[C@@H]2[C@H](NC(=O)Cc3ccccc3)C(=O)N2[C@H]1C(=O)O |  | USA300 |  | 128 µg/mL |
| c1ccc2c(-c3nc4ccccc4[nH]3)c3ccccc3cc2c1 | broth dilution | ATCC43300 MRSA | drug-resistant strain | 64 µg/mL |
| COc1cc(C)c(Cc2cnc(N)nc2N)cc1OC | broth dilution |  |  | ~16.6 µM |
| COC(=O)c1cc(-c2cccc(NC(=O)Nc3cccc(C(F)(F)F)c3)c2)on1 | broth dilution | ATCC29213 |  | > 64 µg/mL |
| Cn1cc(C2=C(c3cn(C4CCN(Cc5ccccn5)CC4)c4ccccc34)C(=O)NC2=O)c2ccccc21 |  | NCTC8325 |  | > 30 µM |
| O=[N+]([O-])c1ccc(-c2nc3ccccc3n2Cc2ccccc2)cc1 | broth dilution | ATCC43300 MRSA | drug-resistant strain | 4 µg/mL |
| C[C@H]1COCCN1c1nc(NCc2cccnc2C(F)(F)F)c2cccnc2n1 | broth dilution | MRSA |  | 128 µg/mL |
| CC1(C)CC[C@]2(C(=O)O)CC[C@]3(C)C(=CC[C@@H]4[C@@]5(C)CC[C@H](O)C(C)(C)[C@@H]5CC[C@]43C)[C@@H]2C1 |  | ATCC25923 |  | 32 µg/mL |
| CC(=O)c1ccc(NC(=O)Nc2ccc(Cl)c(C(F)(F)F)c2)cc1 |  | NCTC8325 |  | 30 µM |
| CCCCCCCC(=O)NP(=O)(O)O |  | ATCC33591 MRSA | drug-resistant strain | > 200 µg/mL |
| COC(=O)c1cc(-c2cccc(NC(=O)Nc3ccccc3)c2)on1 | broth dilution | ATCC29213 |  | > 64 µg/mL |
| CO[C@H]1[C@H](O[C@H]([C@H]2O[C@@H](n3ccc(=O)[nH]c3=O)[C@H](O)[C@@H]2O)[C@H](NCCCNC(=O)[C@@H](NC(=O)[C@@H](NC(=O)N[C@H](C(=O)O)C(C)C)[C@@H]2CCN=C(N)N2)[C@@H](OC(=O)CCCCC(C)C)C(C)C)C(=O)O)O[C@H](CN)[C@H]1O |  | NEWMAN |  | > 32 µg/mL |
| Cc1onc(-c2ccccc2)c1C(=O)N[C@@H]1C(=O)N2[C@@H]1SC(C)(C)[C@@H]2C(=O)O | broth dilution | MRSA |  | 32 µg/mL |
| COC(=O)c1cc(-c2cccc(NC(=O)Nc3ccc(F)cc3F)c2)on1 | broth dilution | ATCC29213 |  | > 64 µg/mL |
| COc1cccc(OC)c1C(=O)N[C@@H]1C(=O)N2[C@@H]1SC(C)(C)[C@@H]2C(=O)O |  | ATCCBAA41 | drug-resistant strain, clinical isolate | > 64 µg/mL |
| CN[C@H](CC(C)C)C(=O)N[C@H]1C(=O)N[C@@H](CC(N)=O)C(=O)N[C@H]2C(=O)N[C@H]3C(=O)N[C@H](C(=O)N[C@H](C(=O)O)c4cc(O)cc(O)c4-c4cc3ccc4O)[C@H](O)c3ccc(c(Cl)c3)Oc3cc2cc(c3O[C@@H]2O[C@H](CO)[C@@H](O)[C@H](O)[C@H]2O[C@H]2C[C@](C)(N)[C@H](O)[C@H](C)O2)Oc2ccc(cc2Cl)[C@H]1O |  | ATCC700699 | drug-resistant strain | 0.39 µg/mL |
| CCCCCCCCCCCCCCCC(=O)CP(=O)(O)O |  | ATCC33591 MRSA | drug-resistant strain | 100 µg/mL |
| CSc1ccc(-c2nc3ccc(C)cc3n2Cc2ccccc2)cc1 | broth dilution | ATCC43300 MRSA | drug-resistant strain | 256 µg/mL |
| Cc1ccc2[nH]c3c(c2c1)CCCC3NCCc1ccc(O)cc1 (stereo not drawn) | broth dilution | MRSA USA300 |  | 16 µg/mL |
